Reference: ChEMBL document CHEMBL4622853, “Design and synthesis of novel pyrrolo[2,3-b]pyridine derivatives targeting V600EBRAF” (Bioorg Med Chem, 2020)

Columns and labels:
[1] = test system: Serine/threonine-protein kinase B-raf (Homo sapiens), P15056 [V600E]; assay: Inhibition of human BRAF V600E mutant at 10 uM by ELISA
[2] = molecular target: T1, Serine/threonine-protein kinase B-raf (Homo sapiens, UniProt P15056); assay: Inhibition of human wild type BRAF at 10 uM by ELISA
Summary of the method: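 Wild-type BRAF kinase inhibition run in the same manner as the V600E-B-RAF ELISA, reported as percent inhibition at 10 µM.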

[3] = molecular target: Serine/threonine-protein kinase B-raf (Homo sapiens, UniProt P15056, V600E); assay: Inhibition of human BRAF V600E mutant by ELISA
[4] = test system: HL-60(TB); assay: Cytotoxicity against human HL-60(TB) cells assessed as reduction in cell viability after 48 hrs by SRB assay; format: functional, cell-based; settings: HL-60, 48 h
Summary of the method: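 Tested within the NCI sixty human cancer cell line panel. IC50 is the concentration that reduces cellular growth to 50% of untreated cells after treatment.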

[5] = test system: K562; assay: Cytotoxicity against human K562 cells assessed as reduction in cell viability after 48 hrs by SRB assay; format: functional, cell-based; settings: K562, 48 h
Summary of the method: (§1)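 Cell lines from the NCI sixty human cancer cell line panel. IC50 taken as the concentration that reduces cellular growth to 50% of untreated cells.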

[6] = test system: NCI-H460; assay: Cytotoxicity against human NCI-H460 cells assessed as reduction in cell viability after 48 hrs by SRB assay; format: functional, cell-based; settings: NCI-H460, 48 h; summary of the method: as §1
[7] = test system: NCI-H522; assay: Cytotoxicity against human NCI-H522 cells assessed as reduction in cell viability after 48 hrs by SRB assay; format: functional, cell-based; settings: NCI-H522, 48 h; summary of the method: as §1
[8] = test system: HCT-116; assay: Cytotoxicity against human HCT116 cells assessed as reduction in cell viability after 48 hrs by SRB assay; format: functional, cell-based; settings: HCT-116, 48 h; summary of the method: as §1
[9] = test system: M14; assay: Cytotoxicity against human M14 cells assessed as reduction in cell viability after 48 hrs by SRB assay; format: functional, cell-based; settings: M14, 48 h; summary of the method: as §1
[10] = test system: SK-MEL-2; assay: Cytotoxicity against human SK-MEL-2 cells assessed as reduction in cell viability after 48 hrs by SRB assay; format: functional, cell-based; settings: SK-MEL-2, 48 h; summary of the method: as §1
[11] = test system: LOX IMVI; assay: Cytotoxicity against human LOXIMVI cells assessed as reduction in cell viability after 48 hrs by SRB assay; format: functional, cell-based; summary of the method: as §1
[12] = test system: Malme-3M; assay: Cytotoxicity against human MALME-3M cells assessed as reduction in cell viability after 48 hrs by SRB assay; format: functional, cell-based; summary of the method: as §1
[13] = test system: IGROV-1; assay: Cytotoxicity against human IGROV1 cells assessed as reduction in cell viability after 48 hrs by SRB assay; format: functional, cell-based; settings: IGROV-1, 48 h; summary of the method: as §1
[14] = test system: SK-OV-3; assay: Cytotoxicity against human SKOV3 cells assessed as reduction in cell viability after 48 hrs by SRB assay; format: functional, cell-based; settings: SK-OV-3, 48 h; summary of the method: as §1
[15] = test system: ACHN; assay: Cytotoxicity against human ACHN cells assessed as reduction in cell viability after 48 hrs by SRB assay; format: functional, cell-based; summary of the method: as §1
[16] = test system: CAKI-1; assay: Cytotoxicity against human Caki1 cells assessed as reduction in cell viability after 48 hrs by SRB assay; format: functional, cell-based; settings: CAKI-1, 48 h; summary of the method: as §1
[17] = test system: A498; assay: Cytotoxicity against human A498 cells assessed as reduction in cell viability after 48 hrs by SRB assay; format: functional, cell-based; settings: A498, 48 h; summary of the method: as §1
[18] = test system: DU-145; assay: Cytotoxicity against human DU145 cells assessed as reduction in cell viability after 48 hrs by SRB assay; format: functional, cell-based; settings: DU-145, 48 h; summary of the method: as §1
[19] = test system: MDA-MB-231; assay: Cytotoxicity against human MDA-MB-231 cells assessed as reduction in cell viability after 48 hrs by SRB assay; format: functional, cell-based; settings: MDA-MB-231, 48 h; summary of the method: as §1
[20] = test system: Hs-578T; assay: Cytotoxicity against human Hs 578T cells assessed as reduction in cell viability after 48 hrs by SRB assay; format: functional, cell-based; summary of the method: as §1
[21] = test system: K562; assay: Cytotoxicity against human K562 cells assessed as reduction in cell viability at 10 uM after 48 hrs by SRB assay relative to control; format: functional; settings: K562, 48 h
[22] = test system: M14; assay: Cytotoxicity against human M14 cells assessed as reduction in cell viability at 10 uM after 48 hrs by SRB assay relative to control; format: functional; settings: M14, 48 h
[23] = test system: SK-MEL-2; assay: Cytotoxicity against human SK-MEL-2 cells assessed as reduction in cell viability at 10 uM after 48 hrs by SRB assay relative to control; format: functional; settings: SK-MEL-2, 48 h
[24] = test system: IGROV-1; assay: Cytotoxicity against human IGROV1 cells assessed as reduction in cell viability at 10 uM after 48 hrs by SRB assay relative to control; format: functional; settings: IGROV-1, 48 h
[25] = test system: SK-OV-3; assay: Cytotoxicity against human SKOV3 cells assessed as reduction in cell viability at 10 uM after 48 hrs by SRB assay relative to control; format: functional; settings: SK-OV-3, 48 h
[26] = test system: ACHN; assay: Cytotoxicity against human ACHN cells assessed as reduction in cell viability at 10 uM after 48 hrs by SRB assay relative to control; format: functional
[27] = test system: CAKI-1; assay: Cytotoxicity against human Caki1 cells assessed as reduction in cell viability at 10 uM after 48 hrs by SRB assay relative to control; format: functional; settings: CAKI-1, 48 h
[28] = molecular target: T1, Serine/threonine-protein kinase B-raf; assay: Inhibition of BRAF (unknown origin)

T1 sequence (P15056 whole entry): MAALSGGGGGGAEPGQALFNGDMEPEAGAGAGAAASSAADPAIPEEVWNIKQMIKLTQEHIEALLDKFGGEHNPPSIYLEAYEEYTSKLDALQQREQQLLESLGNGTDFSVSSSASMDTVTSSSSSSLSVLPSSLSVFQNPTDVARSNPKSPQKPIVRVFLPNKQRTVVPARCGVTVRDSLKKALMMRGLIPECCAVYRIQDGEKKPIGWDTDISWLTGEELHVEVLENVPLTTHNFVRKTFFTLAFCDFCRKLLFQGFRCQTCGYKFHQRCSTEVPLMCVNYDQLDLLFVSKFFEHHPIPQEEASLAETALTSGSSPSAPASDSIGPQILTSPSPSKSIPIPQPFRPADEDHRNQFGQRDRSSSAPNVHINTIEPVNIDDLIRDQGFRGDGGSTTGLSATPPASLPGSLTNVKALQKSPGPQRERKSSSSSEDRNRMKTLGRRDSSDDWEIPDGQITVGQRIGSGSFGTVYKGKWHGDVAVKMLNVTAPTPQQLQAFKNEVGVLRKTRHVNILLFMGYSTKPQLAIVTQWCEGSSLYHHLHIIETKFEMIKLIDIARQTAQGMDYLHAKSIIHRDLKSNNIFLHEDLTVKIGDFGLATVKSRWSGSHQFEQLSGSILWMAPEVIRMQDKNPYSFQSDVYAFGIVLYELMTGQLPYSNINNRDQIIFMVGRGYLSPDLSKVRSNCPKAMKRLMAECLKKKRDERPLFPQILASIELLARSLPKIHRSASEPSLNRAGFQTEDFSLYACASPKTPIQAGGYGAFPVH
Chain of Serine/threonine-protein kinase B-raf (Homo sapiens, UniProt P15056, V600E) (P15056 2-766 V600E limits assumed): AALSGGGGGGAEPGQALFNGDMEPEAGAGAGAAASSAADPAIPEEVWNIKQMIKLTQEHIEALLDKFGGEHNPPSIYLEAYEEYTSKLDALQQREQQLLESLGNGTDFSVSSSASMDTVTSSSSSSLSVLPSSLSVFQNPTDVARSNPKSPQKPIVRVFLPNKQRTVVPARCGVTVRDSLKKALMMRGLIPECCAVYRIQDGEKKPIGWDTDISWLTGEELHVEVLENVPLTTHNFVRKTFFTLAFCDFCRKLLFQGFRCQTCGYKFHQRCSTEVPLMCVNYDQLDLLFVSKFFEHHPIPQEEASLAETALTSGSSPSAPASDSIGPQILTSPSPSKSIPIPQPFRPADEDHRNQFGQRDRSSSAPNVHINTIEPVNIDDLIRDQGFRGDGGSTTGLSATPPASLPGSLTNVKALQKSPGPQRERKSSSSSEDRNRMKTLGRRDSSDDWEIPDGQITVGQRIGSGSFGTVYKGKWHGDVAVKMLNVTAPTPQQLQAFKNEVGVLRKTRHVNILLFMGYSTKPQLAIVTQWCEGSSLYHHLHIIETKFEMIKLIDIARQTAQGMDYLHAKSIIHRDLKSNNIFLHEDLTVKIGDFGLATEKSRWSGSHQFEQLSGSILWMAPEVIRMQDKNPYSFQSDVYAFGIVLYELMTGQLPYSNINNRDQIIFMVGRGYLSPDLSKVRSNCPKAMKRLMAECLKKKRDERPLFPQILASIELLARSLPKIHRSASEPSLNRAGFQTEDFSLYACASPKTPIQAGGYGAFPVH
Chain of Serine/threonine-protein kinase B-raf (Homo sapiens), P15056 [V600E] (P15056 whole entry V600E): as the sequence (P15056 whole entry) above, with V600E counted along it

O=S(=O)(NCCCNc1nccc(-n2ccc3cccnc32)n1)c1ccc(Cl)cc1
inhibition [1]: 96.8%
inhibition [2]: 66.5%

O=C(NCCNc1nccc(-n2ccc3cccnc32)n1)c1ccc(Cl)cc1
inhibition [1]: 0.16%
inhibition [2]: -1.1%

O=C(NCCCNc1nccc(-n2ccc3cccnc32)n1)c1ccc(F)cc1
inhibition [1]: 67.5%
inhibition [2]: 58.7%

Cc1ccc(S(=O)(=O)NCCCNc2nccc(-n3ccc4cccnc43)n2)cc1
inhibition [1]: 93%
inhibition [2]: 83.3%
IC50 [3]: 1 µM

COc1ccc(NC(=O)Nc2ccc(F)c(C(=O)c3c[nH]c4ncccc34)c2F)cc1
inhibition [1]: 81.3%
inhibition [2]: 69.6%

O=S(=O)(NCCNc1nccc(-n2ccc3cccnc32)n1)c1ccc(F)cc1
inhibition [1]: 89.5%
inhibition [2]: 55.9%

O=S(=O)(NCCNc1nccc(-n2ccc3cccnc32)n1)c1ccc(Cl)cc1
inhibition [1]: 63.7%
inhibition [2]: 49.2%

O=C(NCCNc1nccc(-n2ccc3cccnc32)n1)c1c(F)cccc1F
inhibition [1]: -1.9%
inhibition [2]: 0.1%

O=C(Nc1ccc(Br)cc1)Nc1ccc(F)c(C(=O)c2c[nH]c3ncc(Br)cc23)c1F
inhibition [1]: 92.3%
inhibition [2]: 72.5%
IC50 [4]: 10.9 µM
IC50 [5]: 7.21 µM
IC50 [6]: 10.5 µM
IC50 [7]: 9.01 µM
IC50 [8]: 8.71 µM
IC50 [9]: 7.92 µM
IC50 [10]: 6.02 µM
IC50 [11]: 26.5 µM
IC50 [12]: 9.26 µM
IC50 [13]: 5.06 µM
IC50 [14]: 4.52 µM
IC50 [15]: 7.62 µM
IC50 [16]: 3.04 µM
IC50 [17]: 11.2 µM
IC50 [18]: 9.62 µM
IC50 [19]: 12.2 µM
IC50 [20]: 9.36 µM
IC50 [3]: 0.08 µM
inhibition at 10 µM [21]: 65%
inhibition at 10 µM [22]: 65%
inhibition at 10 µM [23]: 85%
inhibition at 10 µM [24]: 75%
inhibition at 10 µM [25]: 87%
inhibition at 10 µM [26]: 70%
inhibition at 10 µM [27]: 90%

O=C(NCCCNc1nccc(-n2ccc3cccnc32)n1)c1ccc(Cl)cc1
inhibition [1]: 80.7%
inhibition [2]: 72.1%

O=S(=O)(NCCNc1nccc(-n2ccc3cccnc32)n1)c1cccc(C(F)(F)F)c1
inhibition [1]: 18.1%
inhibition [2]: 10.2%

O=C(Nc1ccc(Br)cc1)Nc1ccc(F)c(C(=O)c2c[nH]c3ncccc23)c1F
inhibition [1]: 92%
inhibition [2]: 80.1%

O=S(=O)(NCCNc1nccc(-n2ccc3cccnc32)n1)c1ccccc1
inhibition [1]: 66.5%
inhibition [2]: 52.3%

O=C(NCCCNc1nccc(-n2ccc3cccnc32)n1)c1ccccc1
inhibition [1]: 69.4%
inhibition [2]: 60.9%

O=S(=O)(NCCNc1nccc(-n2ccc3cccnc32)n1)c1ccc(Br)cc1
inhibition [1]: 65.9%
inhibition [2]: 44.6%

O=C(NCCNc1nccc(-n2ccc3cccnc32)n1)c1ccccc1
inhibition [1]: 86.3%
inhibition [2]: 86.3%

Cc1ccc(NC(=O)Nc2ccc(F)c(C(=O)c3c[nH]c4ncccc34)c2F)cc1
inhibition [1]: 98.4%
inhibition [2]: 77.6%
IC50 [3]: 0.085 µM

COc1ccc(S(=O)(=O)NCCCNc2nccc(-n3ccc4cccnc43)n2)cc1
inhibition [1]: 94.5%
inhibition [2]: 82.1%
IC50 [3]: 0.79 µM

O=S(=O)(NCCNc1nccc(-n2ccc3cccnc32)n1)c1cccc(Br)c1
inhibition [1]: 65.3%
inhibition [2]: 55.2%

CCCS(=O)(=O)Nc1ccc(F)c(-n2cc(-c3cncnc3)c3nc(N(C)C4CCN(CC)CC4)ccc32)c1F [XP-102]
IC50 [28]: 0.0004 µM
